According to ChEMBL document CHEMBL4145654, “Structure-Based Discovery of CF53 as a Potent and Orally Bioavailable Bromodomain and Extra-Terminal (BET) Bromodomain Inhibitor” (J Med Chem, 2018):

Key:
[1] = system: Mus musculus; assay: Cmax in Balb/c mouse at 25 mg/kg, po by LC-MS/MS analysis; type: ADME, organism-based; design: dose 25 mg/kg, route oral; conditions: in vivo
Procedure, shortened: (§1)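 Balb/c mice dosed iv at 5.0 mg/kg or po at 25 mg/kg, compound in vehicle of 20% (v/v) PCP and 70% (v/v) PBS. Serial blood samples taken at 0, 5, 15, 30 min and 1, 2, 4, 6, 8, 24 h. Plasma obtained by centrifugation and stored at −80 °C. Analysis by LC-MS/MS, positive-ion MRM. Parameters from noncompartmental analysis.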

[2] = target: Bromodomain and WD repeat-containing protein 1 (Homo sapiens, UniProt Q9NSI6); assay: Binding affinity to human WDR9 bromodomain 2 (A1310 to E1430 residues) expressed in bacterial expression system by BROMOscan assay
[3] = target: Peregrin (Homo sapiens, UniProt P55201); assay: Binding affinity to human BRPF1 (E627 to G740 residues) expressed in bacterial expression system by BROMOScan assay
[4] = species: Homo sapiens; assay: Selectivity index, ratio of Kd for human EP300 (A1040 to G1161 residues) to Kd for human BRD3 bromodomain 1 (P24 to E144 residues)
[5] = target: Bromodomain testis-specific protein (Homo sapiens, UniProt Q58F21); assay: Binding affinity to human BRDT bromodomain 1 (N21 to E137 residues) expressed in bacterial expression system by BROMOscan assay
[6] = target: SWI/SNF-related matrix-associated actin-dependent regulator of chromatin subfamily A member 4 (Homo sapiens, UniProt P51532); assay: Binding affinity to human SMARCA4 (A1448 to S1575 residues) expressed in bacterial expression system by BROMOScan assay
[7] = target: Bromodomain adjacent to zinc finger domain protein 2A (Homo sapiens, UniProt Q9UIF9); assay: Binding affinity to human BAZ2A (M1792 to L1905 residues) expressed in bacterial expression system by BROMOScan assay
[8] = species: Homo sapiens; assay: Selectivity index, ratio of Kd for human EP300 (A1040 to G1161 residues) to Kd for human BRDT bromodomain 1 (N21 to E137 residues)
[9] = species: Homo sapiens; assay: Selectivity index, ratio of Kd for human CECR2 (P423 to D543 residues) to Kd for human BRD2 bromodomain 2 (E348 to D455 residues)
[10] = system: MDA-MB-231; assay: Growth inhibition of human MDA-MB-231 cells after 4 days by WST-8 assay; type: functional, cell-based; conditions: MDA-MB-231, 96 h
Procedure, shortened: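 Cells used within 3 months of thaw. Breast cancer cells seeded at 3000 cells/well, then serially diluted compound added, cultured 4 days. Growth read by WST-8 (10% v/v final, 1−3 h, 450 nm). Readings normalized to DMSO-treated cells. IC50 by nonlinear regression.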

[11] = target: Protein polybromo-1 (Homo sapiens, UniProt Q86U86); assay: Binding affinity to human PBRM1 bromodomain 5 (S645 to D766 residues) expressed in bacterial expression system by BROMOScan assay
[12] = species: Homo sapiens; assay: Selectivity index, ratio of Kd for human EP300 (A1040 to G1161 residues) to Kd for human BRD4 bromodomain 2 (K333 to E460 residues)
[13] = target: Histone acetyltransferase KAT2B (Homo sapiens, UniProt Q92831); assay: Binding affinity to human PCAF (G715 to D831 residues) expressed in bacterial expression system by BROMOScan assay
[14] = Half life in Balb/c mouse at 25 mg/kg, po by LC-MS/MS analysis; type: ADME, organism-based; conditions: in vivo; procedure, shortened: as §1
[15] = target: T1, Bromodomain-containing protein 4 (Homo sapiens, UniProt O60885); assay: Inhibition of FAM-labeled ZBA248 binding to recombinant human BRD4 bromodomain 1 (44 to 168 residues) expressed in Rosetta2 Escherichia coli DE3 cells after 30 mins by fluorescence polarization assay
Procedure, shortened: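 Recombinant human BRD4 BD1 (residues 44−168) in a fluorescence polarization competitive binding assay, run as described in earlier work.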

[16] = target: Nucleosome-remodeling factor subunit BPTF (Homo sapiens, UniProt Q12830); assay: Binding affinity to human FALZ (S2791 to H2911 residues) expressed in bacterial expression system by BROMOScan assay
[17] = target: T1, Bromodomain-containing protein 4; assay: Binding affinity to human BRD4 bromodomain 2 (K333 to E460 residues) expressed in bacterial expression system by BROMOscan assay
[18] = species: Homo sapiens; assay: Selectivity index, ratio of Kd for human CREBBP (R1081 to G1197 residues) to Kd for human BRD3 bromodomain 1 (P24 to E144 residues)
[19] = species: Homo sapiens; assay: Selectivity index, ratio of Kd for human CECR2 (P423 to D543 residues) to Kd for human BRD4 bromodomain 1 (N44 to E168 residues)
[20] = target: Serine/threonine-protein kinase PLK4 (Homo sapiens, UniProt O00444); assay: Inhibition of human PLK4 using casein as substrate in presence of [gamma-33P]-ATP
[21] = target: Bromodomain and PHD finger-containing protein 3 (Homo sapiens, UniProt Q9ULD4); assay: Binding affinity to human BRPF3 (E588 to G701 residues) expressed in bacterial expression system by BROMOScan assay
[22] = Clearance in Balb/c mouse at 5 mg/kg, iv by LC-MS/MS analysis; type: ADME, organism-based; conditions: in vivo; procedure, shortened: as §1
[23] = target: Histone acetyltransferase p300 (Homo sapiens, UniProt Q09472); assay: Binding affinity to human EP300 (A1040 to G1161 residues) expressed in bacterial expression system by BROMOScan assay
[24] = species: Homo sapiens; assay: Selectivity index, ratio of Kd for human CREBBP (R1081 to G1197 residues) to Kd for human BRDT bromodomain 1 (N21 to E137 residues)
[25] = target: Bromodomain-containing protein 8 (Homo sapiens, UniProt Q9H0E9); assay: Inhibition of BRD8 bromodomain 1 (unknown origin) by BROMOScan assay
[26] = Drug uptake in tumor of SCID mouse xenografted with human MDA-MB-231 cells at 50 mg/kg administered via oral gavage measured after 1 hr; type: ADME, organism-based, Neoplasm; conditions: read-out: Drug uptake
Procedure, shortened: (§2)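 Limited PK in SCID mice bearing MDA-MB-231 tumors, 50 mg/kg given by oral gavage. Plasma and tumor tissue drug levels measured at two time points per compound. Values are the mean of two mice/tumors per time point.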

[27] = target: Transcription initiation factor TFIID subunit 1 (Homo sapiens, UniProt P21675); assay: Binding affinity to human TAF1 bromodomain 2 (D1521 to D1656 residues) expressed in bacterial expression system by BROMOScan assay
[28] = species: Homo sapiens; assay: Selectivity index, ratio of Kd for human CREBBP (R1081 to G1197 residues) to Kd for human BRD2 bromodomain 1 (K71 to N194 residues)
[29] = Drug uptake in tumor of SCID mouse xenografted with human MDA-MB-231 cells at 50 mg/kg administered via oral gavage measured after 6 hrs; type: ADME, organism-based, Neoplasm; conditions: read-out: Drug uptake; procedure, shortened: as §2

Serine/threonine-protein kinase PLK4, sequence (O00444 whole entry, the tested form may be a part): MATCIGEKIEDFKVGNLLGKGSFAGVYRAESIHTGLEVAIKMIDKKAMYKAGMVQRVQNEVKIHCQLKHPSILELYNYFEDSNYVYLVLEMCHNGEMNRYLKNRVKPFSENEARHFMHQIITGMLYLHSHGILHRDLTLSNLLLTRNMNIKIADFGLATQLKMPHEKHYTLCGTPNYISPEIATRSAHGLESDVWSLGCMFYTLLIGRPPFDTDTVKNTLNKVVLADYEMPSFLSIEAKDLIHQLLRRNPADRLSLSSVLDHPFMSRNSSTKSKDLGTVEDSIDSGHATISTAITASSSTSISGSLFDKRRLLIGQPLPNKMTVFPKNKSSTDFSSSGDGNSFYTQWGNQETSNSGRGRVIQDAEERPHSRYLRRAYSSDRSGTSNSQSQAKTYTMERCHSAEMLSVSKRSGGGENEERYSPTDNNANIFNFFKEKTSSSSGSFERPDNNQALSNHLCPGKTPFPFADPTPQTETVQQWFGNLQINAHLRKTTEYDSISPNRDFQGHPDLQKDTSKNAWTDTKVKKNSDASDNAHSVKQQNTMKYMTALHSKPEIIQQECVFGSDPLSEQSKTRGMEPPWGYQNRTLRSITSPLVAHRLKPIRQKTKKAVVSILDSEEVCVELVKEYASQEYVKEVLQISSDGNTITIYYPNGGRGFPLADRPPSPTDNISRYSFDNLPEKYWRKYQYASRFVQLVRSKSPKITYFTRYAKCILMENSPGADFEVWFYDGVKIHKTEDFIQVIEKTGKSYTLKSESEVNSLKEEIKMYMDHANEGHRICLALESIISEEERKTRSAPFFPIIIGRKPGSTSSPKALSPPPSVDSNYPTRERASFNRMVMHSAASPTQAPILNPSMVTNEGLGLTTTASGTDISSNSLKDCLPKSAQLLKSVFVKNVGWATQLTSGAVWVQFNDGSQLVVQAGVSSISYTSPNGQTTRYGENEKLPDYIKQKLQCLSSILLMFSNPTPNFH
Peregrin, sequence (P55201 whole entry, the tested form may be a part): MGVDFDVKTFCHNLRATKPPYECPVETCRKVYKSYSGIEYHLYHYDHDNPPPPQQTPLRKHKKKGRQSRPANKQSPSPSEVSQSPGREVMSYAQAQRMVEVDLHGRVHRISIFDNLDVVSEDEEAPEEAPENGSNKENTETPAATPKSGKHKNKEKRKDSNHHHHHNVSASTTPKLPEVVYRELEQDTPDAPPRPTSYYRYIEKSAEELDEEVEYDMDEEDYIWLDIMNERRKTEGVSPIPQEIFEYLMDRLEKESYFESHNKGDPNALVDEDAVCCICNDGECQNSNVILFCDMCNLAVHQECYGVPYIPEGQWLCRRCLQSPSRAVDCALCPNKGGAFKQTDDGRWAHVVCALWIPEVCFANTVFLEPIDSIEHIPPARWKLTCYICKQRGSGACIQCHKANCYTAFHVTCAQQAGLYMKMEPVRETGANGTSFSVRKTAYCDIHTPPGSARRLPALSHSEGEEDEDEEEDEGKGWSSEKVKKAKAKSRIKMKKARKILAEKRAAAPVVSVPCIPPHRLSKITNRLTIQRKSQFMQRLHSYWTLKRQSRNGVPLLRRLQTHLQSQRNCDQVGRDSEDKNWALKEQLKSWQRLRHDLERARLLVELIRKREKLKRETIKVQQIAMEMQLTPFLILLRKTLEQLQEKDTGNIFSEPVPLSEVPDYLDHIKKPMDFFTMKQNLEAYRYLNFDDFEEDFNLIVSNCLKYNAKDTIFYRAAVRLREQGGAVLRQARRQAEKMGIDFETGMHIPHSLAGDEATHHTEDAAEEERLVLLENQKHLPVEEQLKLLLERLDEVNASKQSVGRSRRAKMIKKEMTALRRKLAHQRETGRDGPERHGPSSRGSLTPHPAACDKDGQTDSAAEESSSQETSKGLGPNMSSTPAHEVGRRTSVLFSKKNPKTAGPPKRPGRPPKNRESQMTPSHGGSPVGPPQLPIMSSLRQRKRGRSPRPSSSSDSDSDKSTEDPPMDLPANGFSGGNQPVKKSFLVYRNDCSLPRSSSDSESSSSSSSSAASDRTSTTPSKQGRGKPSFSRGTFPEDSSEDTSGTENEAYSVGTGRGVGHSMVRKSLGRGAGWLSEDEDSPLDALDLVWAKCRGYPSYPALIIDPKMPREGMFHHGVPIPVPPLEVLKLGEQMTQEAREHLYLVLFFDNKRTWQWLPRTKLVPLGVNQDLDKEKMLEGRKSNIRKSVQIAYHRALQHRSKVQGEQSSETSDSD
SWI/SNF-related matrix-associated actin-dependent regulator of chromatin subfamily A member 4, sequence (P51532 whole entry, the tested form may be a part): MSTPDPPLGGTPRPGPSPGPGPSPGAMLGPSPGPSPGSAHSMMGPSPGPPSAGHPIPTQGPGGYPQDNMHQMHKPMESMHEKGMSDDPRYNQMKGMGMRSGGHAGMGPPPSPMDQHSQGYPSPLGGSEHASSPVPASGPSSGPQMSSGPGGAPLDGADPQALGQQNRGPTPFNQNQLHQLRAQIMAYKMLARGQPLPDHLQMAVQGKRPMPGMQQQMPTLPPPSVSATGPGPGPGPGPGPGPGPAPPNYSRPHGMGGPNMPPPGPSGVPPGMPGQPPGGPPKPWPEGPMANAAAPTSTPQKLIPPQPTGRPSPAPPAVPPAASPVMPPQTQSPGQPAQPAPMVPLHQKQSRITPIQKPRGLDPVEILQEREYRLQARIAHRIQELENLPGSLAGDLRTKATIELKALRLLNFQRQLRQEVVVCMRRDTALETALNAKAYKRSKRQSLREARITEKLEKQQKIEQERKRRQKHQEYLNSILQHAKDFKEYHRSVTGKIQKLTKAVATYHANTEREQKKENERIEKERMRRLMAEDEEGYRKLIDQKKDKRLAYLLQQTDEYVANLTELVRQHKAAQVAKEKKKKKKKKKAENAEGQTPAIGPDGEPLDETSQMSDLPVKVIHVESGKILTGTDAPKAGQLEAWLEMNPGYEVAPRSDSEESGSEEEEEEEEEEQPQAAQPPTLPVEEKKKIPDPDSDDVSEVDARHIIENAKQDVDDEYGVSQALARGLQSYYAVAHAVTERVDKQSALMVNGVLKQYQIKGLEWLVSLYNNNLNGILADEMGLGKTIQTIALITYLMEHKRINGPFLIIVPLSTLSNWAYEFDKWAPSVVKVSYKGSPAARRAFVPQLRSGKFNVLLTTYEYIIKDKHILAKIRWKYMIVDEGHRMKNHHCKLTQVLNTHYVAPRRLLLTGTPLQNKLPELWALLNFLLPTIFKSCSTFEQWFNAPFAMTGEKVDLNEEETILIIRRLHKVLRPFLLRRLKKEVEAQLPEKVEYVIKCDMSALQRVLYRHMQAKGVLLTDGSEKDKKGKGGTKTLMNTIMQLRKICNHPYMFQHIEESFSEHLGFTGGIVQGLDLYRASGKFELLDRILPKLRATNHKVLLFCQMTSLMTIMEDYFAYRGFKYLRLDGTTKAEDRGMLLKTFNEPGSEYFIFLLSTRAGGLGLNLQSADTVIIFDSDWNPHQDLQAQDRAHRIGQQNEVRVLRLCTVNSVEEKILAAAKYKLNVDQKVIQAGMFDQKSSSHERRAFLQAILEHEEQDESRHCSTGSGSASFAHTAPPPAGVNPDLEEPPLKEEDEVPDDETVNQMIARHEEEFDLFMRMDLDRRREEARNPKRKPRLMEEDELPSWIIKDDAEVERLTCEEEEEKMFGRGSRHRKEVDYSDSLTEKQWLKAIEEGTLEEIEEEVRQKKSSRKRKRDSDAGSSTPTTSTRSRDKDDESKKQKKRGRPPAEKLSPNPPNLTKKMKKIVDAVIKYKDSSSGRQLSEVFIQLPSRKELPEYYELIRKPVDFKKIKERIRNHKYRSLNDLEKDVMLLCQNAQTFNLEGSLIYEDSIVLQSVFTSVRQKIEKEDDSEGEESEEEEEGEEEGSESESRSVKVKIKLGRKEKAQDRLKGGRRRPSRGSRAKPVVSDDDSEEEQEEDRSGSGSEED
Bromodomain and PHD finger-containing protein 3, sequence (Q9ULD4 whole entry, the tested form may be a part): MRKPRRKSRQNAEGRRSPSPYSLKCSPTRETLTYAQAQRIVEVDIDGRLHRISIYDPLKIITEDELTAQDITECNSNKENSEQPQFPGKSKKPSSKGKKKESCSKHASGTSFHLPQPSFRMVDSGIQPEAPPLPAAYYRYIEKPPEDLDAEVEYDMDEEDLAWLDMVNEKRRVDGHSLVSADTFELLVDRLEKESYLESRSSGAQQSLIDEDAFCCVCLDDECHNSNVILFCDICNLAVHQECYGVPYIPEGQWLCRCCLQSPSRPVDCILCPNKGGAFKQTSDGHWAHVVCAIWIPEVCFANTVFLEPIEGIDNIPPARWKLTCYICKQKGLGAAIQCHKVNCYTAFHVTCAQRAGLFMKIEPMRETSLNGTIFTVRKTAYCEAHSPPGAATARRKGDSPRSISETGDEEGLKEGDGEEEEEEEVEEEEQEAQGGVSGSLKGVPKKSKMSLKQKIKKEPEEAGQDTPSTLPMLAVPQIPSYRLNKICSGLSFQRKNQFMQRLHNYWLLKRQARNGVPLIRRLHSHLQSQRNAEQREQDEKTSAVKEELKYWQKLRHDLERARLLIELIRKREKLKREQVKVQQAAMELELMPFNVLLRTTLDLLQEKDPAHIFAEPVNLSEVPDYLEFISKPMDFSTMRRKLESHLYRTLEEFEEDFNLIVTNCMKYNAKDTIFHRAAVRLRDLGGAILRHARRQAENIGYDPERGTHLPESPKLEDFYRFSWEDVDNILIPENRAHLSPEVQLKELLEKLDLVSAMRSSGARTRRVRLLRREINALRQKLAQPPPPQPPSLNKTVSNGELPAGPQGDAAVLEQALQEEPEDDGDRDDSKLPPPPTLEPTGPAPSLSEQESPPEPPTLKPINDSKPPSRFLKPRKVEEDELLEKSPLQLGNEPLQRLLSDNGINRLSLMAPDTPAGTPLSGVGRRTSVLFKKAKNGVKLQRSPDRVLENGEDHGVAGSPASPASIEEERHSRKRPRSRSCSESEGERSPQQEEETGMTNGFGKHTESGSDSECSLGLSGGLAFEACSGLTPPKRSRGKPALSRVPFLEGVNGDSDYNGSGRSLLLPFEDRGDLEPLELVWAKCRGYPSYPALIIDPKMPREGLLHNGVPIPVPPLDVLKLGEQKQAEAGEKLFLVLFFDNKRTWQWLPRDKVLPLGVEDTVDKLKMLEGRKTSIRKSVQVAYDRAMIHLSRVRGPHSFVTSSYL

Question: For `COc1cc2c(cc1-c1c(C)noc1C)[nH]c1nc(C)nc(Nc3cc(C4CC4)nn3C)c12`, which Cmax [1] is on record?
Answer: 6400 ng/mL

Question: And the Kd [2]?
Answer: > 5 µM

Question: What about the Kd [3] of the same molecule?
Answer: > 4 µM

Question: What about the Selectivity Index [4] of the same molecule?
Answer: > 50

Question: What about the Kd [5] of the same molecule?
Answer: 0.002 µM

Question: And the Kd [6]?
Answer: > 5 µM

Question: And the Kd [7]?
Answer: > 5 µM

Question: And the Selectivity Index [8]?
Answer: > 50

Question: What about the Selectivity Index [9] of the same molecule?
Answer: > 50

Question: What about the IC50 [10] of the same molecule?
Answer: 0.085 µM

Question: What about the Kd [11] of the same molecule?
Answer: > 5 µM

Question: What about the Selectivity Index [12] of the same molecule?
Answer: > 50

Question: What about the Kd [13] of the same molecule?
Answer: > 5 µM

Question: What about the half-life [14] of the same molecule?
Answer: 1 h

Question: And the IC50 [15]?
Answer: 0.002 µM

Question: And the Ki [15]?
Answer: < 0.001 µM

Question: And the Kd [16]?
Answer: > 5 µM

Question: And the Kd [17]?
Answer: 0.0008 µM

Question: And the Selectivity Index [18]?
Answer: > 20

Question: And the Selectivity Index [19]?
Answer: > 50

Question: What about the IC50 [20] of the same molecule?
Answer: 3.9 µM

Question: What about the Kd [21] of the same molecule?
Answer: > 5 µM

Question: What about the clearance [22] of the same molecule?
Answer: 20.8 mL/min/kg

Question: And the Kd [23]?
Answer: 0.11 µM

Question: What about the Selectivity Index [24] of the same molecule?
Answer: > 20

Question: And the Kd [25]?
Answer: > 5 µM

Question: What about the concentration at 1 h [26] of the same molecule?
Answer: 7380 ng/g

Question: And the Kd [27]?
Answer: > 5 µM

Question: What about the Selectivity Index [28] of the same molecule?
Answer: > 20

Question: And the concentration at 6 h [29]?
Answer: 3670 ng/g
